RORA act – activates the human nuclear receptor RORA; 65,000 tested, 1.5% active; activation, % at 10 µM; CHO-K1 Gal4-RORA LBD luciferase reporter, luminescence; percent increase over mock-subtracted basal signal; AID 560;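 active = activation above the mean of all tested compounds plus 3 SD, cut at about 49% in these data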
SF-1 act – SF-1 (human) activation | Q13285 | CHO-K1 Gal4-SF-1 LBD luciferase reporter; % increase over DMSO SF-1-specific signal | activation, % at 10 µM | 65,000 tested, 1.9% active;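 active = activation above the mean activation of all tested compounds plus 3 SD, cut at about 50% in these data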
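Compound – one dose, 10 µM compound, 1% DMSO · Test system – transient Gal4-SF-1 LBD reporter, CHO-K1 · Input – 4,000 cells in each well · Read-out basis – percent activation relative to DMSO median and mock-transfected background · Replicates – single measurement per compound · Technique – steady-glow luciferase luminescence, read after 15 min reagent incubation · Timing – 20 h compound treatment, 37 °C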
JNK3 inh – JNK3 (human) kinase inhibition | purified JNK3 kinase activity, HTS | inhibition, % at 8 µM | 60,000 tested, 0.61% active; in the data active = inhibition above about 17%
Target sequence (P53779 whole entry, looked up): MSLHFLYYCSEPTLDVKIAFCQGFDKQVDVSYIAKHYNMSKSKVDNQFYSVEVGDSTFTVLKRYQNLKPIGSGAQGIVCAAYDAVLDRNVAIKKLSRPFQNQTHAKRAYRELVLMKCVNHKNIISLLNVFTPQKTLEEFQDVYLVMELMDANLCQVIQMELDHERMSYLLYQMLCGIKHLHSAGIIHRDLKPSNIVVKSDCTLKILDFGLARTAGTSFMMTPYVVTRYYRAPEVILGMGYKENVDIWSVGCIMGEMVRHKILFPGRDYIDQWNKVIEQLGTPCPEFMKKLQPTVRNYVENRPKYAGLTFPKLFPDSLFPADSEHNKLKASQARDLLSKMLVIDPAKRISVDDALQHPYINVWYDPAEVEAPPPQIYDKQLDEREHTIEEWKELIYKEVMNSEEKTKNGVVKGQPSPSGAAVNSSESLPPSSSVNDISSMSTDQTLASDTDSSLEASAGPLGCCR
D1 mod – D1 dopamine receptor (human) allosteric modulation | P21728 | HEK293 D1, CRE-luciferase, dopamine EC30 potentiation; actives deviate in either direction | B-score at 10 µM | 58,000 tested, 5.9% active | AID 641;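 active = luminescence count or its row- and column-corrected plate score outside the 99.7% band of the plate's sample wells, on either side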
HEK293 NFkB inh – inhibitors of the PMA/ionomycin-induced NF-kB reporter in HEK293 cells; HEK-293 NF-kB luciferase reporter, luminescence; inhibition, % at 3 µM; AID 465; 62,000 tested, 0.21% active;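 active = inhibition above the mean of all tested compounds plus 3 SD, cut at about 40% in these data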
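Reagent: PMA plus ionomycin mix as NF-kB-activating stimulus. Assay system: NF-kB luciferase reporter HEK-293 cells. Technique: luminescence from luciferase substrate reagent. Incubation: 1 h compound pre-incubation, 16 h PMA/ionomycin at 37 °C. Benchmarks: DMSO only as uninhibited control, 10 µM reference inhibitor as full inhibition. Repeats: tested once.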
Each line names hits and unclear results; the compound was inactive in the other large screens. Rows were chosen to be rich in hits. Some 7.9% of all compounds tested hit in one or more screens of this group.

O=C(CCCCCn1c(SCC(=O)c2ccccc2)nc2ccccc2c1=O)NCc1ccco1	JNK3 inh 28
COC(=O)COc1ccc(S(=O)(=O)NCc2cccnc2)cc1C	none (no result: D1 mod)
COCC(=O)N(Cc1cc2cc(OC)ccc2[nH]c1=O)c1ccc(C)cc1	none
O=C(Nn1cnc2ccccc2c1=O)c1ccccc1Cl	SF-1 act 65.2
COC(=O)c1cc(NC(=O)C2CC=CCC2C(=O)O)cc(C(=O)OC)c1 (stereo not given)	none
Cn1c(-c2ccc(F)cc2)cnc1SCC(=O)Nc1ccccc1N1CCOCC1	SF-1 act 69.6
O=c1c2c(nc3cc(-c4ccccc4)[nH]n13)CCC2	SF-1 act 60
Cc1cc(S(=O)(=O)N2CCN(c3ncccn3)CC2)ccc1-n1cnnn1	none (no result: JNK3 inh)
O=C(Nc1ccc2nc(-c3ccc(Br)o3)[nH]c2c1)c1cccs1	RORA act 62
Cc1occc1C(=O)Nc1cc(C(C)(C)C)on1	RORA act 64 (no result: D1 mod)
O=C(Nc1ccc(-c2noc(CCc3ccccc3)n2)cc1)c1ccco1	RORA act 72
CCOC(=O)C1CCN(CCC(=O)Nc2cccc(Cl)c2)CC1	none
Cc1ccc(C(C(=O)NC(C)(C)C)N(CC2CCCO2)C(=O)Cn2nnc(-c3ccc(C)o3)n2)cc1 (stereo not given)	D1 mod -4.17
CCOC(=O)CN1C(=O)C(O)(CC(=O)c2cccc(OC)c2)c2ccccc21 (stereo not given)	none
O=C(NCCCN1CCCC1=O)c1ccc(Cl)c(NS(=O)(=O)c2ccc(F)cc2)c1	none
O=C(O)CSc1ccc2ccccc2n1	JNK3 inh 17.7
O=C(O)C1CSC2(c3ccc4c(c3)OCCO4)CCC(=O)N12 (stereo not given)	none
CCn1cc(C(=O)NCCC2=CCCCC2)c(=O)c2cc(S(=O)(=O)N(C)C)ccc21	none
CCN1CCN(c2cc(C)c3cc(NC(=O)c4cncc(Br)c4)ccc3n2)CC1	none (no result: JNK3 inh)
N#CC1=C(SCC(=O)c2ccccc2)NC2=C(C(=O)CCC2)C1c1ccco1 (stereo not given)	RORA act 173.5, SF-1 act 100.4, JNK3 inh 57.5 (no result: D1 mod, HEK293 NFkB inh)
Cc1occc1C(=O)Nc1nnc(C(F)(F)F)s1	none
O=C(Cn1cc2c(n1)CCCC2)NCCCN1CCN(Cc2ccccc2)CC1	none
O=C1C(C=NCCCn2ccnc2)=C(O)c2ccccc21	none
Cc1ccccc1-c1nc2cc(N)ccc2o1	SF-1 act 58
O=S(=O)(Nc1ccc2nc(-c3ccc(Br)o3)[nH]c2c1)c1ccccc1	none
CCCc1cc(C(=O)NCc2ccccc2)no1	none
O=C(O)c1ccc(N2CCCCC2)cc1	none
CC(=O)Cc1nsc(Nc2ccc3c(c2)OCCO3)n1	RORA act 121.8, SF-1 act 67.4 (no result: JNK3 inh)
O=C(CN1C(=O)c2ccccc2C1=O)OCN1C(=O)c2ccccc2C1=O	none (no result: D1 mod, HEK293 NFkB inh)
Cc1cc(O)c(C(C)C)cc1NS(=O)(=O)c1ccccc1	none
CN1CCN(Cc2ccc(OCc3ccccc3)cc2)CC1	none
O=C(CCCOc1ccccc1)N1CCN(c2ccccn2)CC1	RORA act 55.7, D1 mod -2.95
Cc1cc(C)nc(N2CCC(C(=O)NCCc3ccc(F)cc3)CC2)n1	HEK293 NFkB inh 52.1
COc1ccc(-n2cnnc2SCC(=O)c2ccc(S(=O)(=O)N3CCOCC3)cc2)cc1	none
C/C=C/C=[N+](\[O-])C(C)/C(=N/O)c1ccc(F)cc1 (stereo not given)	D1 mod -5.69
CCCCOc1ccc(C(=O)O)cc1	none
Fc1ccc(-c2nnc(NC3=NCCCCC3)o2)cc1	D1 mod -6.59
O=CN1CCN(C(=O)c2ccccc2F)CC1	D1 mod -3.2
Cc1ccccc1Cn1nnc(-c2cccc(C(=O)O)c2)n1	D1 mod -2.7
CCOC(=O)C(C(C)=O)c1c(Br)c(O)c(O)c2c(C(=O)c3ccc(C)cc3)coc12 (stereo not given)	HEK293 NFkB inh 47.2
CC1CCc2nn(CC(=O)NCCN3CCCCC3C)cc2C1 (stereo not given)	none
CCN(CC)c1ccc(-n2c(C)c(C(C)=O)c(C(C)=O)c2C)cc1	none
COc1ccccc1N1CSC2=C(C#N)C(c3ccc(SC)cc3)CC(=O)N2C1 (stereo not given)	none
COc1cc2nc(-c3cccs3)oc(=O)c2cc1OC	D1 mod 5.6
Cn1c(=O)oc2cc(S(=O)(=O)NCCN3CCN(c4ccccc4F)CC3)ccc21	D1 mod -5.94
O=C1CCCc2nn(-c3ccccc3)c(-c3ccncc3)c21	JNK3 inh 30.1
CCC(c1ccccc1)c1nc(-c2ccccn2)no1 (stereo not given)	D1 mod -7.05
O=C(Nc1nnc(CCc2ccccc2)s1)c1cccs1	SF-1 act 54
CCOC(=O)CCCCC(=O)c1[nH]c(=O)[nH]c1CSc1nc2ccccc2[nH]1	none (no result: D1 mod)
Cc1onc(-c2c(Cl)cccc2Cl)c1C(=O)N1CCc2ccccc21	D1 mod -4.8
COC(=O)Nc1ccc(S(=O)(=O)N2CCCc3ccccc32)cc1	RORA act 53.4

From PubChem
